Assay results collected from several papers.
Each line is one published result; the experiments were not run side by side. pIC50: −log10 of the molar value.
Cell line: MCF7
Read-out: cell growth or viability

SMILES	method	time	pIC50
O=C1Nc2c(C(F)(F)F)cccc2[C@@]1(c1ccc(O)cc1)N1CCC(F)(F)C1	resazurin	72 h	7.66
CC1(C)CC[C@]2(C)CC[C@]3(C)C(=CC[C@@H]4[C@@]5(C)CC[C@H](O)C(C)(C)[C@@H]5CC[C@]43C)[C@@H]2C1	WST-1	48 h	4.20
COc1cc(Nc2nccc(-c3cnn4nc(OC)ccc34)n2)cc(C(F)(F)F)c1	ATP luminescence		6.02
Cc1cc(=O)[nH]c(=O)n1Cc1cn(-c2c3ccccc3nc3ccccc23)nn1	MTT		5.57
O=S(=O)(Cc1ccccc1)NN=Cc1cn(CCN2CCOCC2)c2ccccc12	MTT	48 h	4.20
Clc1ccnc2c1ccc1c(Cl)ccnc12	MTT	48 h	< 4.30
Cc1ccc2nc(-c3ccc(Cl)cc3)[nH]c2c1	MTT	48 h	4.59
CSc1nc(/N=C/c2cc(Br)ccc2O)n(-c2ccc(C(=O)O)cc2)n1	MTT		4.50
Oc1ncnc2cc(Nc3nc(-c4ccc(C(F)(F)F)cc4)cs3)ccc12	MTT		5.54
CC/C(=C(\c1ccc(O)cc1)c1ccc(OCCNC)cc1)c1ccccc1		5 days	6.17
O=C(NC(=S)N1CCCCC1)c1ccc2ccccc2c1		48 h	5.14
COc1cc2ncnc(Nc3ccc(F)c(Cl)c3)c2cc1NC(=O)N/N=C/CN1CCCC1	MTT	72 h	5.12
Cc1ccc2c(Br)cc(Br)c(O)c2n1	MTT	48 h	< 3.82
O=Cc1ccc(-c2ccc3ncnc(Nc4cccc(C(F)(F)F)c4)c3c2)cc1	MTT	24 h	4.81
CCOC(=O)/C=C1\S/C(=N\C(=O)c2ccc3ccccc3c2)N(C2CCCCC2)C1=O		48 h	4.83
CN(C)C/C=N/NC(=O)Nc1cc2c(Nc3ccc(F)c(Cl)c3)ncnc2cc1O[C@H]1CCOC1	MTT	72 h	5.24
CCOc1ccc(-c2nc3ccccc3n2Cc2ccccc2)cc1	MTT		4.40
COc1cccc2c3c(c[n+](C)c12)sc1cccc(F)c13	MTT	72 h	5.52
COc1cc2c(Nc3ccc(NC(=O)c4ccccc4)cc3)ncnc2cc1OCCCN1CCOCC1	MTS	48 h	5.51
COc1cc2ncnc(Nc3ccc(F)c(Cl)c3)c2cc1NC(=O)N/N=C/c1cccn1CCCN1CCOCC1	MTT	72 h	5.84
COc1cccc2c1C(=O)c1c(O)c3c(c(O)c1C2=O)C[C@@](O)(C(=O)CO)C[C@@H]3O[C@H]1C[C@H](N)[C@H](O)[C@H](C)O1	resazurin	72 h	6.62
C[C@H]1[C@@H](O)O[C@@H]2O[C@@]3(C)CC[C@H]4[C@H](C)CC[C@@H]1[C@@]24OO3	CCK-8	48 h	< 4.30
c1ccc2[nH]c(-c3ccc4c(c3)OCO4)nc2c1	MTT	48 h	< 4.00
CC(=O)O[C@H]1C(=O)[C@@]2(C)[C@H]([C@H](OC(=O)c3ccccc3)[C@]3(O)C[C@H](OC(=O)[C@H](O)[C@@H](NC(=O)c4ccccc4)c4ccccc4)C(C)=C1C3(C)C)[C@]1(OC(C)=O)CO[C@@H]1C[C@@H]2O		72 h	7.96
Cc1ccc2nc(-c3ccccc3O)[nH]c2c1	MTT	48 h	4.74

SMILES	method	time	pIC50
Cc1ccc(-c2nn(-c3ccc(S(C)(=O)=O)cc3)cc2/C=N\N=c2/[nH]c(-c3ccc([N+](=O)[O-])cc3)cs2)cc1	MTT	48 h	4.44
FC(F)(F)c1cccc(Nc2ncnc3ccc(-c4ccc5c(c4)OCO5)cc23)c1	MTT	24 h	5.17
O=c1[nH]cc(F)c(=O)[nH]1	WST-1	48 h	5.51
CSc1nc(/N=C/c2cccc(O)c2)n(-c2ccc(C(=O)O)cc2)n1	MTT		4.51
Cc1ccc2nc(-c3cccc([N+](=O)[O-])c3)[nH]c2c1	MTT	48 h	4.72
CCN(CC)CCCn1cccc1/C=N/NC(=O)Nc1cc2c(Nc3ccc(F)c(Cl)c3)ncnc2cc1O[C@H]1CCOC1	MTT	72 h	5.60
COc1c2c(cc3c1OCO3)[C@]13C=C[C@H](OC)C[C@H]1N(C2)C[C@H]3OC(=O)c1cccc(C)c1	WST-1		< 5.00
Oc1ccccc1-c1nc2ccccc2[nH]1	MTT	48 h	< 4.00
CS(=O)(=O)c1ccc(-n2cc(/C=N/N=c3\[nH]c(-c4ccc([N+](=O)[O-])cc4)cs3)c(-c3ccc(Br)cc3)n2)cc1	MTT	48 h	4.45
COc1cc2ncnc(Nc3ccc(F)c(Cl)c3)c2cc1NC(=O)N/N=C/CN1CCOCC1	MTT	72 h	5.13
COc1ccc(Nc2nc(-n3nc(C)cc3C)nc(-n3nc(C)cc3C)n2)cc1	MTT	72 h	4.92
COc1cc2ncnc(Nc3ccc(F)c(Cl)c3)c2cc1NC(=O)N/N=C/c1cccn1CCCN1CCCC1	MTT	72 h	5.88
O=C(O)c1ccc(-n2nc(Oc3ccccc3)nc2/N=C/c2cc([N+](=O)[O-])ccc2O)cc1	MTT		4.67
COc1ccc(S(=O)(=O)NN=Cc2cn(CCN3CCOCC3)c3ccccc23)cc1	MTT	48 h	4.20
FC(F)(F)c1cccc(Nc2ncnc3ccc(-c4ccsc4)cc23)c1	MTT	24 h	5.36
O=C(NC(=S)Nc1ccc([N+](=O)[O-])cc1)c1ccc2ccccc2c1		48 h	5.11
CCN(CC)C/C=N/NC(=O)Nc1cc2c(Nc3ccc(F)c(Cl)c3)ncnc2cc1OC	MTT	72 h	5.48
COc1cccc(-c2nc3ccc(C)cc3[nH]2)c1	MTT	48 h	4.30
CCNC(=S)NC(=O)c1ccc2ccccc2c1		48 h	5.20
O=c1[nH]c(=S)[nH]c2c1CCCN2	MTT	72 h	< 4.00
Fc1ccc(-c2nc3ccccc3n2Cc2ccccc2)cc1	MTT		4.50
Oc1ncnc2cc(Nc3nc(-c4ccc(F)cc4)cs3)ccc12	MTT		5.43
C1CCCC1.C1CCCC1.[Cl][W][Cl]	MTT		3.20
CS(=O)(=O)c1ccc(-n2cc(/C=N/N=c3\[nH]c(-c4ccc(Br)cc4)cs3)c(-c3ccc(Br)cc3)n2)cc1	MTT	48 h	4.78
